The source made the active and inactive calls. The rule behind the calls is not given here.

In experiment [1] the target is Transcription factor p65 (Mus musculus) (UniProt Q04207). The experiment is described as follows: Inhibition of LPS-induced RelA phosphorylation in mouse BMDM treated 2 hrs after LPS challenge measured up to 120 mins by Western blot analysis.
Experiment [2] deals with MEF. Put plainly: Effect on TNF-induced c-jun mRNA expression in MEF by Northern blot analysis. The experiment is classed as functional, cell-based. Conditions: Mus musculus.
Experiment [3] deals with T1, Inhibitor of nuclear factor kappa-B kinase subunit alpha (Homo sapiens) (UniProt O15111).
T1 sequence (whole entry): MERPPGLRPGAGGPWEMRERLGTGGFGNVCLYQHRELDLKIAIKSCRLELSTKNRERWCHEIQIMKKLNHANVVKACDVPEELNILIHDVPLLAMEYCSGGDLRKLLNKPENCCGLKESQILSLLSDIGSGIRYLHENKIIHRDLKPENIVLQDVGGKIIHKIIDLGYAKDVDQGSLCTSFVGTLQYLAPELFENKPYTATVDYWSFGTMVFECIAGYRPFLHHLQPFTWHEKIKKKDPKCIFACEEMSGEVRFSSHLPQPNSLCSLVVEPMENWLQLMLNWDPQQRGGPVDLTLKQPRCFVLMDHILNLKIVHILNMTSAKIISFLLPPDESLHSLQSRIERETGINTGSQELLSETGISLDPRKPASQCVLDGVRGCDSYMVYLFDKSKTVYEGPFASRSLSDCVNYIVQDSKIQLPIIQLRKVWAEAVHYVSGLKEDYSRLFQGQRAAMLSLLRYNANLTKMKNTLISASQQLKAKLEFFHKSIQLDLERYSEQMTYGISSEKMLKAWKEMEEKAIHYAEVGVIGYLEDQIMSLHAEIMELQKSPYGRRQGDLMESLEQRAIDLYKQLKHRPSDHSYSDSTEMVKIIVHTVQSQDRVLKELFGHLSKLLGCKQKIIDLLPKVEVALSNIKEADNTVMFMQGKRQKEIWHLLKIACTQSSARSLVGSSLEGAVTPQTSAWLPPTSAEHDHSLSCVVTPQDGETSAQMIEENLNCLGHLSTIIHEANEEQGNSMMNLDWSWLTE
The experiment is described as follows: Inhibition of IkappaBalpha in human bronchial epithelial cells assessed after 2 hrs by Western blot analysis. The conditions noted are these: Epithelial cell. The experiment is classed as cell-based. In short, it runs like this: (§1)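 WI38 lung fibroblasts and bronchial epithelial cells were stimulated for 2 hours. The same Western blot was probed for PARP cleavage, total IκBα and phosphorylated IκBα.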
Background: A western blot detects proteins with antibodies after separation by electrophoresis.

For experiment [4], the system named is Epithelial cell. Put plainly: Inhibition of TNF-induced IkappaBalpha expression in human bronchial epithelial cells up to 120 mins by Western blot analysis. The experiment is classed as functional, cell-based.
Experiment [5] is filed under the species Mus musculus. The experiment is described as follows: Suppression of LPS-induced TNF expression in C57BL/6 transgenic mouse bearing TNF-reporter after 2 hrs by luciferase reporter gene assay. The experiment is classed as functional, organism-based. The method, boiled down: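 Animals received an injection of vehicle, LPS, C12, or LPS plus C12. Whole-animal bioluminescence was recorded 2 hours after injection as the read-out of reporter activity.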
Background: A reporter such as luciferase makes a cellular process visible.

For experiment [6], the system named is Macrophage. The experiment is described as follows: Inhibition of LPS-induced TNF mRNA expression in mouse C57BL/6 mouse alveolar macrophages up to 50 uM by Northern blot analysis. The experiment is classed as functional, cell-based.
Experiment [7] concerns the target T1, Inhibitor of nuclear factor kappa-B kinase subunit alpha (Homo sapiens). The experiment is described as follows: Inhibition of IkappaBalpha phosphorylation in human WI38 cells assessed after 2 hrs by Western blot analysis. The experiment is classed as cell-based. The conditions noted are these: WI-38. In short, it runs like this:
as §1

The species named for experiment [8] is Mus musculus. The experiment is described as follows: Induction of IKK activity in mouse BMDM assessed as GST-IkappaBalpha phosphorylation by immunoprecipitation kinase assay.
The subject of experiment [9] is THP-1. Put plainly: Inhibition of LPS-induced IkappaBalpha expression in human THP1 cells measured up to 120 mins by Western blot analysis. The experiment is classed as functional, cell-based.
Experiment [10] has as its system BMDM. The experiment is described as follows: Induction of c-jun mRNA expression in mouse BMDM at 50 uM after 2 hrs by Northern blot analysis. The experiment is classed as functional.
Experiment [11] has as its target T2, MAP kinase p38 (Mus musculus) (UniProt P47811+O08911+Q9WUI1+Q9Z1B7). Put plainly: Inhibition of LPS-induced p38 phosphorylation in mouse BMDM measured up to 120 mins by Western blot analysis.
In experiment [12] the test system is MEF. Put plainly: Inhibition of TNF-induced RelA expression in mouse MEF up to 120 mins by Western blot analysis. The experiment is classed as functional, cell-based.
In experiment [13] the test system is Macrophage. Put plainly: Inhibition of LPS-induced c-jun mRNA expression in mouse alveolar macrophages after 90 mins by Northern blot analysis. The experiment is classed as functional, cell-based.
The subject of experiment [14] is MEF. Put plainly: Inhibition of LPS-induced c-jun mRNA expression in MEF after 90 mins by Northern blot analysis. The experiment is classed as functional, cell-based. The conditions noted are these: Mus musculus.
Experiment [15] concerns Macrophage. Put plainly: Inhibition of LPS-induced IkappaBalpha mRNA expression in mouse alveolar macrophages after 90 mins by Northern blot analysis. The experiment is classed as functional, cell-based.
The target in experiment [16] is T2, MAP kinase p38 (Mus musculus). Put plainly: Inhibition of LPS-induced p38 phosphorylation in C57BL/6 mouse alveolar macrophages measured up to 120 mins by Western blot analysis.
The subject of experiment [17] is Epithelial cell. The experiment is described as follows: Inhibition of TNF-induced IkappaBbeta expression in human bronchial epithelial cells up to 120 mins by Western blot analysis. The experiment is classed as functional, cell-based.
For experiment [18], the target named is T1, Inhibitor of nuclear factor kappa-B kinase subunit alpha (Homo sapiens). The experiment is described as follows: Inhibition of IkappaBalpha in human WI38 cells assessed after 2 hrs by Western blot analysis. The experiment is classed as cell-based. Conditions: WI-38. The method, boiled down: as §1
For experiment [19], the system named is BMDM. The experiment is described as follows: Inhibition of LPS-induced MCP-1 mRNA expression in mouse BMDM up to 3 hrs by Northern blot analysis. The experiment is classed as functional, cell-based.
Experiment [20] addresses Transcription factor p65 (Mus musculus) (UniProt Q04207). Put plainly: Inhibition of TNF-induced RelA phosphorylation in mouse MEF up to 120 mins by Western blot analysis.
The target in experiment [21] is MAP kinase p38 (Homo sapiens) (UniProt O15264+Q15759+Q16539+P53778). Put plainly: Inhibition of TNF-induced p38 phosphorylation in human bronchial epithelial cells up to 120 mins by Western blot analysis. The experiment is classed as cell-based. The conditions noted are these: Epithelial cell.
In experiment [22] the target is Transcription factor p65 (Homo sapiens) (UniProt Q04206). Put plainly: Inhibition of TNF-induced RelA phosphorylation in human bronchial epithelial cells up to 120 mins by Western blot analysis. The experiment is classed as cell-based. Conditions: Epithelial cell.
Chain of Transcription factor p65 (Homo sapiens) (Q04206 whole entry): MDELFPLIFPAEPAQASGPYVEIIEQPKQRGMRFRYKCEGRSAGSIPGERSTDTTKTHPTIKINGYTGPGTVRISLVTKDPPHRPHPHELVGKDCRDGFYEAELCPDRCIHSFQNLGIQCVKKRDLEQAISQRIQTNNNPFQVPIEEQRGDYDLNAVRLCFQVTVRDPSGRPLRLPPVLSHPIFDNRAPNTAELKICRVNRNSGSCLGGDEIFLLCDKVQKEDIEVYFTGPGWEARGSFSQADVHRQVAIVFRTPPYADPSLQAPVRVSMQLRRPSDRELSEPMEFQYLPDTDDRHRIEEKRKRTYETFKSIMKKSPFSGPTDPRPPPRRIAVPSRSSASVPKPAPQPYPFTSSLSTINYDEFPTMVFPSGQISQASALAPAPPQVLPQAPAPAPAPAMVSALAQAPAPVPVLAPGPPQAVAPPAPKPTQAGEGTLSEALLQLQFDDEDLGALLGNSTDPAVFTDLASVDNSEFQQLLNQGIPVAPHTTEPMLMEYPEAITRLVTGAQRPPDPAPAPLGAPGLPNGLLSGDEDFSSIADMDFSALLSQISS
The subject of experiment [23] is BMDM. Put plainly: Inhibition of LPS-induced IP-10 mRNA expression in mouse BMDM up to 3 hrs by Northern blot analysis. The experiment is classed as functional, cell-based.
For experiment [24], the system named is BMDM. The experiment is described as follows: Inhibition of heat-killed Staphylococcus aureus-induced IL1-beta mRNA expression in mouse BMDM by Northern blot analysis. The experiment is classed as functional.

Chain of Transcription factor p65 (Mus musculus) (Q04207 whole entry): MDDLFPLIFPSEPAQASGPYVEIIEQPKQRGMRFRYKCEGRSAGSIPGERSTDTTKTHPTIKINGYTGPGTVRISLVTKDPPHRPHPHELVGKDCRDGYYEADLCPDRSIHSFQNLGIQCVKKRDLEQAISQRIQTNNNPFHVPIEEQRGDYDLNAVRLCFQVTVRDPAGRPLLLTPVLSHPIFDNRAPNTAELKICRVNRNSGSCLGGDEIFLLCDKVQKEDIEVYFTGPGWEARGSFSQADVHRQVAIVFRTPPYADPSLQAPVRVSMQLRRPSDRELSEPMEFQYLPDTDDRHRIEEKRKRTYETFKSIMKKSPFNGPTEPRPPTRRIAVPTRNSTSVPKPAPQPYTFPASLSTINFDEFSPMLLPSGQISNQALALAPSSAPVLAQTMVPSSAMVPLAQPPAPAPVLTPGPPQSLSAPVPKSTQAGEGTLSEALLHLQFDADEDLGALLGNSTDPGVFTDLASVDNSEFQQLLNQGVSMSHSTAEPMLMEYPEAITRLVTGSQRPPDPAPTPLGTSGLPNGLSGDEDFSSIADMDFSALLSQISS

Regarding `CCCCCCCCCC(=O)CC(=O)N[C@H]1CCOC1=O`, the outcome in experiment [1], in experiment [2], in experiment [3], in experiment [4], in experiment [5] and in experiment [6] was Active. Further, the result in experiment [7], in [9], in experiment [10], in experiment [12], in experiment [16] and in experiment [17] was Active. In addition, the result in experiment [18], in experiment [20], in experiment [21], in experiment [22] and in experiment [24] was Active. Further, the result in [8] and in [11] was inactive. Moreover, the Activity result in experiment [13], in experiment [14], in [15], in [19] and in [23] was “Dose-dependent effect” throughout.
